Data on one molecule can be found in ChEMBL document CHEMBL4270576, “Discovery of a benzenesulfonamide-based dual inhibitor of microsomal prostaglandin E2 synthase-1 and 5-lipoxygenase that favorably modulates lipid mediator biosynthesis in inflammation” (Eur J Med Chem, 2018).

Each structure is given as a SMILES string. The source made the active and inactive calls. No cut-off for these calls is given here.

The target of experiment [1] is T1, Polyunsaturated fatty acid 5-lipoxygenase (Homo sapiens, UniProt P09917).
T1 sequence (P09917 whole entry): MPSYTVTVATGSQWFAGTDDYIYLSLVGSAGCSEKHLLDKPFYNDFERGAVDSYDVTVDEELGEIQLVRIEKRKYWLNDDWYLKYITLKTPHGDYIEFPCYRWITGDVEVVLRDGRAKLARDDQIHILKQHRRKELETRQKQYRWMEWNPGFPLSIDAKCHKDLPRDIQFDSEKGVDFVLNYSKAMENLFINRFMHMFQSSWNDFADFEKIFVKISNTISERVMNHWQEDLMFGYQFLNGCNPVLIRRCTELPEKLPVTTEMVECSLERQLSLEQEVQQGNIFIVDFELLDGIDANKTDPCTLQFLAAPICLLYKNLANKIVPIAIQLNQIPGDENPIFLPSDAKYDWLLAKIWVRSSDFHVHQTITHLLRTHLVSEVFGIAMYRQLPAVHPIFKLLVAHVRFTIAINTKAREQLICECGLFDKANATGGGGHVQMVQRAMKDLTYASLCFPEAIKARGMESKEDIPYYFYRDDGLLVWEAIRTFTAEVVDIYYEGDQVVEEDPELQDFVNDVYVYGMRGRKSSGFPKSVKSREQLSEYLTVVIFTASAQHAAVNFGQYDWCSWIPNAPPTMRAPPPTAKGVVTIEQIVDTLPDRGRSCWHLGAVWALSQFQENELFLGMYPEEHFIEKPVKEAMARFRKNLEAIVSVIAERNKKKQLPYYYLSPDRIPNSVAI
Kind of experiment: Inhibition of recombinant human 5-LO expressed in Escherichia coli BL21 (DE3) using arachidonic acid as substrate preincubated for 10 mins followed by CaCl2 and substrate addition measured after 10 mins by RP-HPLC analysis. In a few lines: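 Human recombinant 5-LO from E. coli BL21(DE3), ATP-agarose semi-purified (0.5 µg/ml), pre-incubated with compound or 0.1% DMSO at 4 °C. It was pre-warmed 30 s at 37 °C, then started with 2 mM CaCl2 plus 20 µM AA. Stopped after 10 min with ice-cold methanol; products by RP-HPLC. Residual activity at 10 µM; IC50 from 4-5 concentrations; n=3-4.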

Experiment [2] concerns the target T2, Polyunsaturated fatty acid lipoxygenase ALOX12 (Homo sapiens) (UniProt P18054).
T2 sequence (whole entry): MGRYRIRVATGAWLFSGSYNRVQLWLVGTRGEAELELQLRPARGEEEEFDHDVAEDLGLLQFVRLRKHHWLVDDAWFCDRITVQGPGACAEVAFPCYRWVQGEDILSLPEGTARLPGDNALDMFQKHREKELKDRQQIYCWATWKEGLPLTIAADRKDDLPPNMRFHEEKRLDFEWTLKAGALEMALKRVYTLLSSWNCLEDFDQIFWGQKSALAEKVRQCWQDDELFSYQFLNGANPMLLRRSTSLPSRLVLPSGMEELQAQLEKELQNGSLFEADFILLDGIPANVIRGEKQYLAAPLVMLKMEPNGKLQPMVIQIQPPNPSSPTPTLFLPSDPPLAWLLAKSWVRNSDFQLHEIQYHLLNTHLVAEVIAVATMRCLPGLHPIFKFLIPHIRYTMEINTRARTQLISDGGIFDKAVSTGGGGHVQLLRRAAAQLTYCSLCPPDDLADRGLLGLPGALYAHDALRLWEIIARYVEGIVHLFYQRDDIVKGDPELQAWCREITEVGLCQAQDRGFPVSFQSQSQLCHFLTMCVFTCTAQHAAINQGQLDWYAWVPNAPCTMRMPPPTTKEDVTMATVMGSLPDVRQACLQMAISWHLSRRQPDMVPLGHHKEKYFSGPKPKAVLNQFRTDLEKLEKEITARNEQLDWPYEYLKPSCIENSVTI
Nature of the experiment: Modulation of 12-LO-mediated 12-HETE level in human M2 macrophages derived from IL4-polarized human monocyte derived macrophages at 3 uM preincubated for 15 mins followed by Escherichia coli (O6:K2:H1) challenge for 90 mins by LC-MS/MS analysis. In a few lines:
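Monocytes differentiated 6 days with M-CSF (20 ng/ml), then polarized 48 h with IL-4 20 ng/ml (M2). Cells (2 × 10^6) in PBS/1 mM CaCl2 pre-incubated 15 min at 37 °C with 3 µM compound or 0.1% DMSO, then challenged with E. coli O6:K2:H1 (1:50) for 90 min. Lipid mediators extracted by SPE with deuterated internal standards and quantified by UPLC-MS/MS as % of vehicle.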

Experiment [3] has as its target T3, Cytosolic phospholipase A2 (Homo sapiens) (UniProt P47712).
T3 sequence (whole entry): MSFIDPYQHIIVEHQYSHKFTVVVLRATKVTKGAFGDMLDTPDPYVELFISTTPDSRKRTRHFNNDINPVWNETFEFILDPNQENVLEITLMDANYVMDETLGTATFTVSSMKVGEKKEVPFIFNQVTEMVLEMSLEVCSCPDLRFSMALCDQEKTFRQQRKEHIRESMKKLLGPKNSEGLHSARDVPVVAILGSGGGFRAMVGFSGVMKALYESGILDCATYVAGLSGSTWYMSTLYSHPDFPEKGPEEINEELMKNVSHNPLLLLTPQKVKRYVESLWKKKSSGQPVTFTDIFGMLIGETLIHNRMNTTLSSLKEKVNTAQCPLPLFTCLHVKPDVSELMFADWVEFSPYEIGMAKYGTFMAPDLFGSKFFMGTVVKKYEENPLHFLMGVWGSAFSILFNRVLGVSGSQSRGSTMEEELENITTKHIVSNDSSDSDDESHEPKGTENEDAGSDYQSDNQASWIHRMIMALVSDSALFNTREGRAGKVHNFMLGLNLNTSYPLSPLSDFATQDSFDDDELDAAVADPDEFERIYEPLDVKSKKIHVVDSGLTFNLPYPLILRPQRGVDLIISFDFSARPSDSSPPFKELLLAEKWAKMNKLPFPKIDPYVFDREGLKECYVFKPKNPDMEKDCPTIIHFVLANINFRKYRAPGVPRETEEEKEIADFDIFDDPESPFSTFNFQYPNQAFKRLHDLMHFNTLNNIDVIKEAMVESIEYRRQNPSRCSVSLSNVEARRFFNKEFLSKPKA
Nature of the experiment: Inhibition of cPLA2alpha-mediated [3H]-arachidonic acid release in Ca2+ ionophore A23187-stimulated human neutrophils at 10 uM preincubated for 15 mins followed by Ca2+ ionophore A23187 stimulation measured after 5 mins by scintillation counting method. The gist of the method:
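Neutrophils (1 × 10^7) labelled with 5 nM [3H]-AA for 120 min at 37 °C, washed with fatty-acid-free BSA buffer, pre-incubated 15 min at 37 °C with compound or 0.1% DMSO, then stimulated with 2.5 µM A23187 for 5 min. Released [3H]-AA in supernatant counted by liquid scintillation; n=3-4.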

The IC50 is the concentration at which inhibition is half-maximal. For `O=C(O)c1ccc(N(Cc2cccc(OCc3ccccc3)c2)S(=O)(=O)c2ccc(-c3ccccc3)cc2)cc1`, in experiment [1], the IC50 is 2.3 µM. In experiment [2], this molecule yielded an Activity of 151%. The inhibition result in experiment [3] is “inactive”.
